Assay results taken from ChEMBL document CHEMBL4334451, “Natural Alkaloid Berberine Activity against Pseudomonas aeruginosa MexXY-Mediated Aminoglycoside Resistance: In Silico and in Vitro Studies” (J Nat Prod, 2019).
Activity calls are given as the source filed them. The rule behind the calls is not given here.

Tests used:
Type in all cases: protein-complex assay
[1] = molecular target: T1, MexXY/OprM (Pseudomonas aeruginosa (strain ATCC 15692 / DSM 22644 / CIP 104116 / JCM14847 / LMG 12228 / 1C / PRS 101 / PAO1)) (UniProt Q51487+Q9ZNG9+Q9ZNG8); assay: Inhibition of MexXY/OPRM in Pseudomonas aeruginosa C25 assessed as bacterial growth up to 320 ug/ml incubated for 24 to 48 hrs by broth microdilution method
In short: (§1)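 Broth microdilution following CLSI guidelines, with P. aeruginosa ATCC 27853 as reference strain. Berberine was tested at 2-fold concentrations from 10 to 320 µg/ml, dissolved in 50% DMSO/50% methanol, with the top concentration set to keep final DMSO close to 1%. Plates were incubated at 37°C and read for visible growth at 24 and 48 h.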

[2] = molecular target: T1, MexXY/OprM (Pseudomonas aeruginosa (strain ATCC 15692 / DSM 22644 / CIP 104116 / JCM14847 / LMG 12228 / 1C / PRS 101 / PAO1)); assay: Inhibition of MexXY/OPRM in Pseudomonas aeruginosa C93 assessed as bacterial growth up to 320 ug/ml incubated for 24 to 48 hrs by broth microdilution method
In short: (§2)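 Broth microdilution per CLSI, with P. aeruginosa ATCC 27853 as reference strain, in 2-fold dilution series. Plates were incubated at 37°C and read for visible growth at 24 and 48 h. Berberine stock was in 50% DMSO/50% methanol, with final DMSO kept near 1%. Berberine was tested at 10–320 µg/ml, alone or at a fixed level with serial tobramycin.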

[3] = molecular target: T1, MexXY/OprM (Pseudomonas aeruginosa (strain ATCC 15692 / DSM 22644 / CIP 104116 / JCM14847 / LMG 12228 / 1C / PRS 101 / PAO1)); assay: Inhibition of MexXY/OPRM in Pseudomonas aeruginosa C95 assessed as bacterial growth up to 320 ug/ml incubated for 24 to 48 hrs by broth microdilution method; in short: as §2
[4] = molecular target: T1, MexXY/OprM (Pseudomonas aeruginosa (strain ATCC 15692 / DSM 22644 / CIP 104116 / JCM14847 / LMG 12228 / 1C / PRS 101 / PAO1)); assay: Inhibition of MexXY/OPRM in Pseudomonas aeruginosa C67 assessed as reduction in bacterial resistance to tobramycin by measuring tobramycin MIC at 80 ug/ml incubated for 24 to 48 hrs by broth microdilution method (reference value: 16 ug/ml)
[5] = molecular target: T1, MexXY/OprM (Pseudomonas aeruginosa (strain ATCC 15692 / DSM 22644 / CIP 104116 / JCM14847 / LMG 12228 / 1C / PRS 101 / PAO1)); assay: Inhibition of MexXY/OPRM in Pseudomonas aeruginosa C86 assessed as bacterial growth up to 320 ug/ml incubated for 24 to 48 hrs by broth microdilution method; in short: as §2
[6] = molecular target: T1, MexXY/OprM (Pseudomonas aeruginosa (strain ATCC 15692 / DSM 22644 / CIP 104116 / JCM14847 / LMG 12228 / 1C / PRS 101 / PAO1)); assay: Inhibition of MexXY/OPRM in Pseudomonas aeruginosa C6 assessed as reduction in bacterial resistance to tobramycin by measuring tobramycin MIC at 80 ug/ml incubated for 24 to 48 hrs by broth microdilution method (reference value: 2 ug/ml)
[7] = molecular target: T1, MexXY/OprM (Pseudomonas aeruginosa (strain ATCC 15692 / DSM 22644 / CIP 104116 / JCM14847 / LMG 12228 / 1C / PRS 101 / PAO1)); assay: Inhibition of MexXY/OPRM in Pseudomonas aeruginosa AR48 assessed as reduction in bacterial resistance to tobramycin by measuring tobramycin MIC at 80 ug/ml incubated for 24 to 48 hrs by broth microdilution method (reference value: 32 ug/ml)
[8] = molecular target: T1, MexXY/OprM (Pseudomonas aeruginosa (strain ATCC 15692 / DSM 22644 / CIP 104116 / JCM14847 / LMG 12228 / 1C / PRS 101 / PAO1)); assay: Inhibition of MexXY/OPRM in Pseudomonas aeruginosa PA14 assessed as bacterial growth up to 320 ug/ml incubated for 24 to 48 hrs by broth microdilution method; in short: as §2
[9] = molecular target: T1, MexXY/OprM (Pseudomonas aeruginosa (strain ATCC 15692 / DSM 22644 / CIP 104116 / JCM14847 / LMG 12228 / 1C / PRS 101 / PAO1)); assay: Inhibition of MexXY/OPRM in Pseudomonas aeruginosa C31 assessed as bacterial growth up to 320 ug/ml incubated for 24 to 48 hrs by broth microdilution method; in short: as §1
[10] = molecular target: T1, MexXY/OprM (Pseudomonas aeruginosa (strain ATCC 15692 / DSM 22644 / CIP 104116 / JCM14847 / LMG 12228 / 1C / PRS 101 / PAO1)); assay: Inhibition of MexXY/OPRM in Pseudomonas aeruginosa C95 assessed as reduction in bacterial resistance to tobramycin by measuring tobramycin MIC at 80 ug/ml incubated for 24 to 48 hrs by broth microdilution method (reference value: 32 ug/ml); in short: as §2
[11] = molecular target: T1, MexXY/OprM (Pseudomonas aeruginosa (strain ATCC 15692 / DSM 22644 / CIP 104116 / JCM14847 / LMG 12228 / 1C / PRS 101 / PAO1)); assay: Inhibition of MexXY/OPRM in Pseudomonas aeruginosa PA14 assessed as reduction in bacterial resistance to tobramycin by measuring tobramycin MIC at 80 ug/ml incubated for 24 to 48 hrs by broth microdilution method (reference value: 0.125 ug/ml); in short: as §2
[12] = molecular target: T1, MexXY/OprM (Pseudomonas aeruginosa (strain ATCC 15692 / DSM 22644 / CIP 104116 / JCM14847 / LMG 12228 / 1C / PRS 101 / PAO1)); assay: Inhibition of MexXY/OPRM in Pseudomonas aeruginosa C60 assessed as reduction in bacterial resistance to tobramycin by measuring tobramycin MIC at 80 ug/ml incubated for 24 to 48 hrs by broth microdilution method (reference value: >128 ug/ml)
[13] = molecular target: T1, MexXY/OprM (Pseudomonas aeruginosa (strain ATCC 15692 / DSM 22644 / CIP 104116 / JCM14847 / LMG 12228 / 1C / PRS 101 / PAO1)); assay: Inhibition of MexXY/OPRM in Pseudomonas aeruginosa C86 assessed as reduction in bacterial resistance to tobramycin by measuring tobramycin MIC at 80 ug/ml incubated for 24 to 48 hrs by broth microdilution method (reference value: 128 ug/ml); in short: as §2
[14] = molecular target: T1, MexXY/OprM (Pseudomonas aeruginosa (strain ATCC 15692 / DSM 22644 / CIP 104116 / JCM14847 / LMG 12228 / 1C / PRS 101 / PAO1)); assay: Inhibition of MexXY/OPRM in Pseudomonas aeruginosa C31 assessed as reduction in bacterial resistance to tobramycin by measuring tobramycin MIC at 80 ug/ml incubated for 24 to 48 hrs by broth microdilution method (reference value: 8 ug/ml)
[15] = molecular target: T1, MexXY/OprM (Pseudomonas aeruginosa (strain ATCC 15692 / DSM 22644 / CIP 104116 / JCM14847 / LMG 12228 / 1C / PRS 101 / PAO1)); assay: Inhibition of MexXY/OPRM in Pseudomonas aeruginosa C93 assessed as reduction in bacterial resistance to tobramycin by measuring tobramycin MIC at 80 ug/ml incubated for 24 to 48 hrs by broth microdilution method (reference value: >128 ug/ml); in short: as §2
[16] = molecular target: T1, MexXY/OprM (Pseudomonas aeruginosa (strain ATCC 15692 / DSM 22644 / CIP 104116 / JCM14847 / LMG 12228 / 1C / PRS 101 / PAO1)); assay: Inhibition of MexXY/OPRM in Pseudomonas aeruginosa C6 assessed as bacterial growth up to 320 ug/ml incubated for 24 to 48 hrs by broth microdilution method; in short: as §1
[17] = molecular target: T1, MexXY/OprM (Pseudomonas aeruginosa (strain ATCC 15692 / DSM 22644 / CIP 104116 / JCM14847 / LMG 12228 / 1C / PRS 101 / PAO1)); assay: Inhibition of MexXY/OPRM in Pseudomonas aeruginosa C89 assessed as reduction in bacterial resistance to tobramycin by measuring fold reduction in tobramycin MIC at 80 ug/ml incubated for 24 to 48 hrs by broth microdilution method
In short: (§3)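 Tobramycin MIC by CLSI broth microdilution at 37°C, read at 24 and 48 h, with and without a fixed berberine concentration selected from checkerboard assays. Berberine stock was in 50% DMSO/50% methanol, final DMSO about 1%. A 2-fold decrease in tobramycin MIC was scored as synergy.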

[18] = molecular target: T1, MexXY/OprM (Pseudomonas aeruginosa (strain ATCC 15692 / DSM 22644 / CIP 104116 / JCM14847 / LMG 12228 / 1C / PRS 101 / PAO1)); assay: Inhibition of MexXY/OPRM in Pseudomonas aeruginosa AR51 assessed as reduction in bacterial resistance to tobramycin by measuring tobramycin MIC at 80 ug/ml incubated for 24 to 48 hrs by broth microdilution method (reference value: 16 ug/ml)
[19] = molecular target: T1, MexXY/OprM (Pseudomonas aeruginosa (strain ATCC 15692 / DSM 22644 / CIP 104116 / JCM14847 / LMG 12228 / 1C / PRS 101 / PAO1)); assay: Inhibition of MexXY/OPRM in Pseudomonas aeruginosa C83 assessed as reduction in bacterial resistance to tobramycin by measuring tobramycin MIC at 80 ug/ml incubated for 24 to 48 hrs by broth microdilution method (reference value: 128 ug/ml)
[20] = molecular target: T1, MexXY/OprM (Pseudomonas aeruginosa (strain ATCC 15692 / DSM 22644 / CIP 104116 / JCM14847 / LMG 12228 / 1C / PRS 101 / PAO1)); assay: Inhibition of MexXY/OPRM in Pseudomonas aeruginosa C59 assessed as reduction in bacterial resistance to tobramycin by measuring tobramycin MIC at 80 ug/ml incubated for 24 to 48 hrs by broth microdilution method (reference value: 64 ug/ml)
[21] = molecular target: T1, MexXY/OprM (Pseudomonas aeruginosa (strain ATCC 15692 / DSM 22644 / CIP 104116 / JCM14847 / LMG 12228 / 1C / PRS 101 / PAO1)); assay: Inhibition of MexXY/OPRM in Pseudomonas aeruginosa C84 assessed as bacterial growth up to 320 ug/ml incubated for 24 to 48 hrs by broth microdilution method; in short: as §2
[22] = molecular target: T1, MexXY/OprM (Pseudomonas aeruginosa (strain ATCC 15692 / DSM 22644 / CIP 104116 / JCM14847 / LMG 12228 / 1C / PRS 101 / PAO1)); assay: Inhibition of MexXY/OPRM in Pseudomonas aeruginosa C30 assessed as bacterial growth up to 320 ug/ml incubated for 24 to 48 hrs by broth microdilution method; in short: as §1
[23] = molecular target: T1, MexXY/OprM (Pseudomonas aeruginosa (strain ATCC 15692 / DSM 22644 / CIP 104116 / JCM14847 / LMG 12228 / 1C / PRS 101 / PAO1)); assay: Inhibition of MexXY/OPRM in Pseudomonas aeruginosa C95 assessed as reduction in bacterial resistance to tobramycin by measuring fold reduction in tobramycin MIC at 80 ug/ml incubated for 24 to 48 hrs by broth microdilution method; in short: as §3

Question: For `COc1ccc2cc3[n+](cc2c1OC)CCc1cc2c(cc1-3)OCO2` [BERBERINE], which inhibition [1] is on record?
Answer: inactive

Question: And the inhibition [2]?
Answer: inactive

Question: What about the inhibition [3] of the same molecule?
Answer: inactive

Question: And the MIC [4]?
Answer: 16 µg/mL

Question: What about the inhibition [5] of the same molecule?
Answer: inactive

Question: And the MIC [6]?
Answer: 0.5 µg/mL

Question: What about the MIC [7] of the same molecule?
Answer: 8 µg/mL

Question: What about the inhibition [8] of the same molecule?
Answer: inactive

Question: What about the inhibition [9] of the same molecule?
Answer: inactive

Question: And the MIC [10]?
Answer: 4 µg/mL

Question: And the MIC [11]?
Answer: 0.125 µg/mL

Question: And the MIC [12]?
Answer: 64 µg/mL

Question: What about the MIC [13] of the same molecule?
Answer: 16 µg/mL

Question: What about the MIC [14] of the same molecule?
Answer: 8 µg/mL

Question: And the MIC [15]?
Answer: 64 µg/mL

Question: And the inhibition [16]?
Answer: inactive

Question: And the fold change (FC) [17]?
Answer: > 2

Question: What about the MIC [18] of the same molecule?
Answer: 8 µg/mL

Question: What about the MIC [19] of the same molecule?
Answer: 32 µg/mL

Question: What about the MIC [20] of the same molecule?
Answer: 32 µg/mL

Question: And the inhibition [21]?
Answer: inactive

Question: And the inhibition [22]?
Answer: inactive

Question: What about the fold change (FC) [23] of the same molecule?
Answer: > 2
